Experiments:
UACC-257 = test: Cytotoxicity against human UACC257 cells assessed as cell growth at 10^-5 M after 48 hrs by SRB assay; assay type: functional; conditions: UACC-257, 48 h, read-out: Activity
In short: (§1)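 NCI-60 one-dose screen across nine tumour subpanels. Each agent added once at 10^-5 M, cultures incubated 48 h. Endpoint is sulforhodamine B protein staining read spectrophotometrically. Output is percent growth of treated cells relative to untreated controls.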

HT-29 = test: Cytotoxicity against human HT-29 cells assessed as cell growth at 10^-5 M after 48 hrs by SRB assay; assay type: functional; conditions: HT-29, 48 h, read-out: Activity
In short: (§2)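 NCI 60-cell-line primary one-dose screen across nine tumour subpanels. Compound added at a single concentration of 10^-5 M and cultures incubated 48 h. Endpoint was sulforhodamine B protein staining read spectrophotometrically, with growth expressed as percent of untreated control cells.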

RXF 393 = test: Cytotoxicity against human RXF393 cells assessed as cell growth at 10^-5 M after 48 hrs by SRB assay; assay type: functional; conditions: RXF 393, 48 h, read-out: Activity; in short: as §2
MDA-MB-231 = test: Cytotoxicity against human MDA-MB-231 cells assessed as cell growth at 10^-5 M after 48 hrs by SRB assay; assay type: functional; conditions: MDA-MB-231, 48 h, read-out: Activity; in short: as §2
KM12 = test: Cytotoxicity against human KM12 cells assessed as cell growth at 10^-5 M after 48 hrs by SRB assay; assay type: functional; conditions: KM12, 48 h, read-out: Activity; in short: as §2
MDA-MB-468 = test: Cytotoxicity against human MDA-MB-468 cells assessed as cell growth at 10^-5 M after 48 hrs by SRB assay; assay type: functional; conditions: MDA-MB-468, 48 h, read-out: Activity; in short: as §2
HOP-92 = test: Cytotoxicity against human HOP92 cells assessed as cell growth at 10^-5 M after 48 hrs by SRB assay; assay type: functional; conditions: HOP-92, 48 h, read-out: Activity; in short: as §2
CCRF-CEM = test: Cytotoxicity against human CCRF-CEM cells assessed as cell growth at 10^-5 M after 48 hrs by SRB assay; assay type: functional; conditions: read-out: Activity; in short: as §2
[1] = Cytotoxicity against human EKVX cells assessed as cell growth at 10^-5 M after 48 hrs by SRB assay; assay type: functional; conditions: read-out: Activity; in short: as §2
MOLT-4 = test: Cytotoxicity against human MOLT4 cells assessed as cell growth at 10^-5 M after 48 hrs by SRB assay; assay type: functional; conditions: MOLT-4, 48 h, read-out: Activity; in short: as §2
BT-549 = test: Cytotoxicity against human BT549 cells assessed as cell growth at 10^-5 M after 48 hrs by SRB assay; assay type: functional; conditions: BT-549, 48 h, read-out: Activity; in short: as §2
[2] = Induction of nitric oxide release in phosphate buffer at pH 7.4 at 0.1 mM after 1 hr by Griess method in presence of 0.5 mM of N-acetylcysteine; assay type: physicochemical; conditions: pH 7.4, 1 h, 100 µM
In short: (§3)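 Compound in DMF diluted to final 10^-4 M in 1:1 50 mM phosphate buffer pH 7.4/MeOH with 5×10^-4 M N-acetylcysteine, 37 °C. Aliquot mixed with Griess reagent, 10 min at room temperature, A546 read. Nitrite quantified against sodium nitrite standards (10–80 nmol/mL); NO expressed as mol/mol. n = 4 reaction mixtures per compound.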

SF-295 = test: Cytotoxicity against human SF295 cells assessed as cell growth at 10^-5 M after 48 hrs by SRB assay; assay type: functional; conditions: SF-295, 48 h, read-out: Activity; in short: as §2
ACHN = test: Cytotoxicity against human ACHN cells assessed as cell growth at 10^-5 M after 48 hrs by SRB assay; assay type: functional; conditions: read-out: Activity; in short: as §2
HCC 2998 = test: Cytotoxicity against human HCC2998 cells assessed as cell growth at 10^-5 M after 48 hrs by SRB assay; assay type: functional; conditions: HCC 2998, 48 h, read-out: Activity; in short: as §2
CAKI-1 = test: Cytotoxicity against human CAKI-1 cells assessed as cell growth at 10^-5 M after 48 hrs by SRB assay; assay type: functional; conditions: CAKI-1, 48 h, read-out: Activity; in short: as §2
U-251 = test: Cytotoxicity against human U251 cells assessed as cell growth at 10^-5 M after 48 hrs by SRB assay; assay type: functional; conditions: U-251, 48 h, read-out: Activity; in short: as §1
RPMI-8226 = test: Cytotoxicity against human RPMI8226 cells assessed as cell growth at 10^-5 M after 48 hrs by SRB assay; assay type: functional; conditions: RPMI-8226, 48 h, read-out: Activity; in short: as §2
SF-268 = test: Cytotoxicity against human SF268 cells assessed as cell growth at 10^-5 M after 48 hrs by SRB assay; assay type: functional; conditions: SF-268, 48 h, read-out: Activity; in short: as §2
SW-620 = test: Cytotoxicity against human SW620 cells assessed as cell growth at 10^-5 M after 48 hrs by SRB assay; assay type: functional; conditions: SW-620, 48 h, read-out: Activity; in short: as §1
SNB-19 = test: Cytotoxicity against human SNB19 cells assessed as cell growth at 10^-5 M after 48 hrs by SRB assay; assay type: functional; conditions: SNB-19, 48 h, read-out: Activity; in short: as §1
[3] = Induction of nitric oxide release in phosphate buffer at pH 7.4 at 0.1 mM after 5 hrs by Griess method in presence of 0.5 mM of N-acetylcysteine; assay type: physicochemical; conditions: pH 7.4, 5 h, 100 µM; in short: as §3
Malme-3M = test: Cytotoxicity against human MALME-3M cells assessed as cell growth at 10^-5 M after 48 hrs by SRB assay; assay type: functional; conditions: read-out: Activity; in short: as §2
UO-31 = test: Cytotoxicity against human UO31 cells assessed as cell growth at 10^-5 M after 48 hrs by SRB assay; assay type: functional; conditions: UO-31, 48 h, read-out: Activity; in short: as §1
A498 = test: Cytotoxicity against human A498 cells assessed as cell growth at 10^-5 M after 48 hrs by SRB assay; assay type: functional; conditions: A498, 48 h, read-out: Activity; in short: as §2
SR = test: Cytotoxicity against human SR cells assessed as cell growth at 10^-5 M after 48 hrs by SRB assay; assay type: functional; conditions: read-out: Activity; in short: as §1
COLO 205 = test: Cytotoxicity against human COLO205 cells assessed as cell growth at 10^-5 M after 48 hrs by SRB assay; assay type: functional; conditions: COLO 205, 48 h, read-out: Activity; in short: as §2
[4] = Induction of nitric oxide release in phosphate buffer at pH 7.4 at 0.1 mM after 6 hrs by Griess method in presence of 0.5 mM of N-acetylcysteine; assay type: physicochemical; conditions: pH 7.4, 6 h, 100 µM; in short: as §3
HCT-116 = test: Cytotoxicity against human HCT116 cells assessed as cell growth at 10^-5 M after 48 hrs by SRB assay; assay type: functional; conditions: HCT-116, 48 h, read-out: Activity; in short: as §2
MCF7 = test: Cytotoxicity against human MCF7 cells assessed as cell growth at 10^-5 M after 48 hrs by SRB assay; assay type: functional; conditions: MCF7, 48 h, read-out: Activity; in short: as §2
[5] = Induction of nitric oxide release in phosphate buffer at pH 7.4 at 0.1 mM after 3 hrs by Griess method in presence of 0.5 mM of N-acetylcysteine; assay type: physicochemical; conditions: pH 7.4, 3 h, 100 µM; in short: as §3
OVCAR-5 = test: Cytotoxicity against human OVCAR5 cells assessed as cell growth at 10^-5 M after 48 hrs by SRB assay; assay type: functional; conditions: OVCAR-5, 48 h, read-out: Activity; in short: as §2

## CCn1c(SC/C(=N/O)c2ccccc2)nnc1-c1ccc(OC)c(OC)c1
UACC-257
  growth at 10 µM: 104%
HT-29
  growth at 10 µM: 100%
RXF 393
  growth at 10 µM: 114%
MDA-MB-231
  growth at 10 µM: 104%
KM12
  growth at 10 µM: 100%
MDA-MB-468
  growth at 10 µM: 111%
HOP-92
  growth at 10 µM: 107%
CCRF-CEM
  growth at 10 µM: 98%
[1]
  growth at 10 µM: 102%
MOLT-4
  growth at 10 µM: 87.4%
BT-549
  growth at 10 µM: 134%
[2]
  Activity: 0.06 mol/mol
SF-295
  growth at 10 µM: 146%
ACHN
  growth at 10 µM: 103%
HCC 2998
  growth at 10 µM: 104%
CAKI-1
  growth at 10 µM: 102%
U-251
  growth at 10 µM: 101%
RPMI-8226
  growth at 10 µM: 101%
SF-268
  growth at 10 µM: 101%
SW-620
  growth at 10 µM: 106%
SNB-19
  growth at 10 µM: 99.9%
[3]
  Activity: 0.25 mol/mol
Malme-3M
  growth at 10 µM: 94.8%
UO-31
  growth at 10 µM: 85.4%
A498
  growth at 10 µM: 92.3%
SR
  growth at 10 µM: 95.4%
COLO 205
  growth at 10 µM: 93.5%
[4]
  Activity: 0.2 mol/mol
HCT-116
  growth at 10 µM: 108%
MCF7
  growth at 10 µM: 118%
[5]
  Activity: 0.2 mol/mol
OVCAR-5
  growth at 10 µM: 107%
